Rows were chosen to be rich in hits. Some 2.2% of all compounds tested hit in one or more screens of this group.
APP 5'UTR act: activates APP 5'UTR luciferase reporter | SH-SY5Y APP 5'UTR luciferase reporter, luminescence; zero percent = DMSO vehicle wells | activation, % at 2 µM | 190,000 tested, 1% active | AID 1276;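 active = activation above a set limit, based on mean plus 3 SD of controls, cut at about 140% in these data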
FLuc inhib CS: inhibits firefly luciferase, flagging false hits in luciferase inhibition screens. P08659. ATPLite firefly luciferase biochemical luminescence, 10 min. inhibition, % at 10 µM. 200,000 tested, 1.5% active. AID 1006;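 active = inhibition above about 50% when tested at 10 µM, limit read from the data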
Target sequence (P08659 whole entry, looked up): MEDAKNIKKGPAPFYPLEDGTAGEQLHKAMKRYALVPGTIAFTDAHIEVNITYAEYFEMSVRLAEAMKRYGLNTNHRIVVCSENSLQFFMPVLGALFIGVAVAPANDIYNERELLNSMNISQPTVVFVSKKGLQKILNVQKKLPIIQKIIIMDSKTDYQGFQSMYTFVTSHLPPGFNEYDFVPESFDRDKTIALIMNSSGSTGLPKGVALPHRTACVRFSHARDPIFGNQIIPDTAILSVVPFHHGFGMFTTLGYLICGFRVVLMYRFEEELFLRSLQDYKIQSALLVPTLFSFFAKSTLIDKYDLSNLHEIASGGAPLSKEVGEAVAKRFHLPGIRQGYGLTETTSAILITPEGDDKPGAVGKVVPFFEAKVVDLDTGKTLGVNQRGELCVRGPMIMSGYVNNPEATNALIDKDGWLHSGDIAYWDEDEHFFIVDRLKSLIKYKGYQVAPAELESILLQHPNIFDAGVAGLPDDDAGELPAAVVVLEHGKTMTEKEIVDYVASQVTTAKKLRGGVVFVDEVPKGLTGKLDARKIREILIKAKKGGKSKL
PPC-1+TRAIL kill: kills PPC-1 cancer cells in the presence of TRAIL; PPC-1 cells + TRAIL, ATPLite viability luminescence; cell killing (% activity), % at 4 µM or 5 µM; 220,000 tested, 0.41% active; AID 1443;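 active = cell killing above 50% in the first pass at 4 µM, then a duplicate retest at 5 µM averaging 50% or more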;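 note: plate controls were cells with TRAIL plus DMSO for no effect and medium-only wells lacking cells for full effect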
FLuc stim CS: affects firefly luciferase, flagging false hits in luciferase stimulation screens. AID 1027. ATPlite luciferase biochemical, luminescence, 10 min; 0 = ATP-free wells, 1 = DMSO control. 200,000 tested, under 10 active. activation factor at 10 µM. P08659;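 active = luciferase activation factor, scaled between plate controls, of at least 2 with compound at 10 µM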
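System: luciferase plus luciferin reagent, cell-free; medium: PBS as buffer for the ATP substrate; dosing: test compounds dosed from 2 mM stocks in 100% DMSO; timing: 10 min post-reagent at room temperature; measured by: luminescence measurement of luciferase light output; evaluation: luciferase activation, seen as luminescence increase over controls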
TRAIL sens C8: sensitizes caspase-8 expressing cells to TRAIL; 360,000 tested, 1% active; inhibition (viability loss, TRAIL sensitization), % at 10 µM; NB7+C8 cells + TRAIL, ATPlite viability luminescence;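 active = compounds causing at least 50% loss of cell viability in the single-dose screen, relative to plate controls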
NF-kB neuron act: raises NF-kB expression in human neuronal cells | AID 1239 | NF-kB reporter expression; stronger effect = higher value | fold change at 12.5 µM | 190,000 tested, 1.6% active; in the data active = fold change above about 3.3
* marks the source's active call; other numbers are inactive results; x = no result given.

SMILES	APP 5'UTR act	FLuc inhib CS	PPC-1+TRAIL kill	FLuc stim CS	TRAIL sens C8	NF-kB neuron act
Cc1cc(C(=O)Cn2nc(C(=O)O)c3ccccc3c2=O)c(C)n1-c1ccc(F)cc1	-3	76*	57*	0.2	33	0.87
COc1ccc(N(C(=O)CCl)C(C(=O)NC2CCCCC2)c2cccnc2)cc1 (stereo unspecified)	-20	-10	22	1.1	94*	0.09
Cc1ccc(SCC(=O)c2c(C)nc3cc(C)ccn23)cc1	-17	-4	10	1	-3	3.5*
O=C(CSc1nnc(NC(=O)c2c(F)cccc2F)s1)Nc1ccc(F)cc1	8	13	x	0.9	5	1.4
O=C(Nc1nccs1)c1sc2ccccc2c1Cl	234*	85*	39	0.1	74*	7*
CCc1ccc(-c2cn3nc(C)c(C)nc3n2)cc1	2	84*	x	0.2	56*	2.9
Clc1ccc(-c2cn3c(n2)SCC3)cc1	153*	24	-5	0.8	8	4.8*
CCOC(=O)c1c(C)[nH]c(C2=NNC(=NC3CC3)SC2)c1C	158*	71*	20	0.3	33	0.89
CCC/C=N/Nc1nnc(Cc2ccc(OC)c(OC)c2)c(=O)[nH]1	x	x	x	x	-2	x
O=C(c1ccc(N2CCOCC2)c([N+](=O)[O-])c1)N1CCN(c2ccccc2)CC1	x	x	x	x	7	x
CCOC(=O)c1ccc(NS(=O)(=O)c2ccc3c(c2)NC(=O)CCS3)cc1	x	x	x	x	-17	x
Fc1ccc2nc(Nc3ccccc3)sc2c1	66	4	26	1	13	3.7*
Cc1ccn2cc(-c3cccc(NC(=O)CCC(=O)O)c3)nc2c1	x	x	x	x	59*	x
O=C(Nc1ccc(F)cc1)c1ccccc1NS(=O)(=O)N1CCCC1	4	-1	12	1	3	0.99
CCOc1ccc(C2=NNC(c3cccnc3)=Nc3ccc(OC)cc32)cc1	-5	45	-3	0.5	-1	0.94
Clc1ccccc1/C=N/NC1=Nc2cccc3cccc1c23	171*	31	33	0.7	40	0.67
CN(C)c1cccc2c(S(=O)(=O)NC(=O)[C@H]3O[C@@H](n4cnc5c(N)ncnc54)[C@H](O)[C@@H]3O)cccc12	x	x	x	x	6	x
CC(=O)Oc1ccc(/C=N/NC(=S)Nc2ccccc2)cc1	50	6	4	0.9	41	5.3*
CN1CCN(c2ccc(NC(=O)CSc3ccccc3)cc2F)CC1	175*	10	23	0.9	2	1.1
CNc1ncnc2c1ncn2[C@H]1CN(Cc2cccs2)C[C@@H](CO)O1	x	x	x	x	-13	x
COC(=O)c1c(N(S(C)(=O)=O)S(C)(=O)=O)sc2c1CCN(c1ncc(C(F)(F)F)cc1Cl)C2	-6	1	7	1	-7	3.4*
O=C(C=Cc1ccccc1Cl)c1ccccc1	x	x	x	x	19	x
Cc1cc(C(=O)N/N=C/c2ccc(O)c(O)c2O)c(C)n1-c1ccccc1	36	70*	24	0.3	36	0.8
COc1ncnc2c1oc1ccccc12	100	3	18	1	1	3.3*
COC(=O)c1ccc(NS(=O)(=O)c2ccc(-c3cc(C)no3)s2)cc1	x	x	x	x	-6	x
SMILES	APP 5'UTR act	FLuc inhib CS	PPC-1+TRAIL kill	FLuc stim CS	TRAIL sens C8	NF-kB neuron act
COc1cccc(C(=O)NCCSc2ccc(F)cc2)c1	47	2	-12	1	-3	4.8*
CN(C)/C=C/C(=O)c1cnc(-c2ccccc2)s1	102	39	7	0.6	12	3.8*
O=C1NC(=S)NC1=Cc1ccc(O)cc1	x	x	x	x	-14	x
COc1ccc(-c2nc3ccccc3c(=O)o2)cc1OC	17	10	-7	0.9	7	1.1
CCC(=O)NCc1cc(-c2nn(C)c(=O)c3ccccc23)ccc1C	-19	-6	-17	1.1	14	1.2
O=C(N/N=C/c1ccccc1F)c1csc2c1CCCC2	33	46	22	0.5	21	4*
